ChEMBL document CHEMBL1806460, “Synthesis of rotenoid derivatives with cytotoxic and topoisomerase II inhibitory activities” (Bioorg Med Chem Lett, 2011)

Key:
NCI-H187 = assay: Cytotoxicity against human NCI-H187 cells after 3 days by MTT assay; type: functional, cell-based; conditions: NCI-H187, 72 h
Method in brief: (§1)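 Cells were cultured per supplier instructions at 2–4 × 10⁴ cells/well in medium with 10% (v/v) FBS, overnight at 37 °C under 5% CO₂. Compounds were then added, and after 3 days MTT was added to 0.5 mg/mL final for 4 h. Medium was replaced for solubilization with glycine pH 10.5. Doxorubicin was the positive control, and IC₅₀ values were derived.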

SW-620 = assay: Cytotoxicity against human SW620 cells after 3 days by MTT assay; type: functional, cell-based; conditions: SW-620, 72 h; method in brief: as §1
HepG2 = assay: Cytotoxicity against human HepG2 cells after 3 days by MTT assay; type: functional, cell-based; conditions: HepG2, 72 h; method in brief: as §1
BT-474 = assay: Cytotoxicity against human BT474 cells after 3 days by MTT assay; type: functional, cell-based; conditions: BT-474, 72 h; method in brief: as §1
[1] = target: DNA topoisomerase 2-alpha (Homo sapiens) (UniProt P11388); assay: Inhibition of human topoisomerase 2alpha-mediated relaxation of supercoiled pBR322 at 100 uM after 30 mins by electrophoresis analysis
DNA topoisomerase 2-alpha (Homo sapiens), sequence (P11388 whole entry): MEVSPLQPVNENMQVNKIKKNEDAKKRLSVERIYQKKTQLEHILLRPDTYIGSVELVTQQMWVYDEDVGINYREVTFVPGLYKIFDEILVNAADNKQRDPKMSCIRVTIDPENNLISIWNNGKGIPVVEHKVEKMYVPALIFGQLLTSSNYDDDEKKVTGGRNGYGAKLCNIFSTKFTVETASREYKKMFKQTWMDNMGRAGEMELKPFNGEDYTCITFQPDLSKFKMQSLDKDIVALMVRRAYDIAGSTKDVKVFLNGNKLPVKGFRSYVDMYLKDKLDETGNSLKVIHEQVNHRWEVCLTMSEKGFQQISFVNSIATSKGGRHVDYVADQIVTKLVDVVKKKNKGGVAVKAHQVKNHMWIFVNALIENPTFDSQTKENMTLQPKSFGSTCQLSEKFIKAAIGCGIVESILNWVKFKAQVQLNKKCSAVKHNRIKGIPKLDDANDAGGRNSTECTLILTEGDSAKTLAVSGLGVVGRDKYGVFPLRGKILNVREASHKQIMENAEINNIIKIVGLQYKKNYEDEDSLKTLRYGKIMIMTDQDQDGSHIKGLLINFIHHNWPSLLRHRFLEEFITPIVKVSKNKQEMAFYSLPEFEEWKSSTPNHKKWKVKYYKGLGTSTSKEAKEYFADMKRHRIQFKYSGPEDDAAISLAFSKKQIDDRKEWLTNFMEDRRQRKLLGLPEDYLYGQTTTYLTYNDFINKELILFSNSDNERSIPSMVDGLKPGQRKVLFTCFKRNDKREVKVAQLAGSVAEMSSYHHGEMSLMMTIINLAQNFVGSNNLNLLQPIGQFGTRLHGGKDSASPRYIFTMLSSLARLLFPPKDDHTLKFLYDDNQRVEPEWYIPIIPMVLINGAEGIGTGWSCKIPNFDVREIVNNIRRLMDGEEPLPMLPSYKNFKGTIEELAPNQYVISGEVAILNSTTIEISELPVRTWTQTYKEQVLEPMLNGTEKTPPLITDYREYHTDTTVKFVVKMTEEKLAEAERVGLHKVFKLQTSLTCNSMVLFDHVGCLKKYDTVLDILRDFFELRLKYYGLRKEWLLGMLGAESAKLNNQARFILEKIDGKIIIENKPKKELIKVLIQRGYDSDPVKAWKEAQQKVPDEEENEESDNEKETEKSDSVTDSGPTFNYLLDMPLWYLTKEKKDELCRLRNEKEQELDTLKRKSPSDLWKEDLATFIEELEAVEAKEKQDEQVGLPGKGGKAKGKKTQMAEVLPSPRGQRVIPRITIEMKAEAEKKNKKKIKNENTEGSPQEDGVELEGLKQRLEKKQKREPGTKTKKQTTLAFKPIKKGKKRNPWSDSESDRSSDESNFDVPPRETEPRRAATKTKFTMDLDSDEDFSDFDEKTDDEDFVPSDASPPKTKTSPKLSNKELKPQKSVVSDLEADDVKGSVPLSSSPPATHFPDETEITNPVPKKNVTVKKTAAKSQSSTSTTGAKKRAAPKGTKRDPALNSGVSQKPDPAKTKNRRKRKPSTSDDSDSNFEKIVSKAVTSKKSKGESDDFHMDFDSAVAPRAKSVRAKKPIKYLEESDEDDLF

[2] = Cytotoxicity against human ChaGo cells after 3 days by MTT assay; type: functional, cell-based; conditions: 72 h; method in brief: as §1
MCF7 = assay: Cytotoxicity against human MCF7 cells after 3 days by MTT assay; type: functional, cell-based; conditions: MCF7, 72 h; method in brief: as §1
KB = assay: Cytotoxicity against human KB cells after 3 days by MTT assay; type: functional, cell-based; conditions: 72 h; method in brief: as §1
[3] = Cytotoxicity against human KATO cells after 3 days by MTT assay; type: functional, cell-based; conditions: 72 h; method in brief: as §1
Nucleic Acid [4] = assay: Binding affinity to calf thymus DNA assessed as increase in melting temperature (reference value: 56.4 degC); type: nucleic-acid assay; conditions: Bos taurus
Nucleic Acid [5] = assay: Binding affinity to calf thymus DNA assessed as change in melting temperature; type: nucleic-acid assay; conditions: Bos taurus
[6] = target: DNA topoisomerase 2-alpha (Homo sapiens) (UniProt P11388); assay: Inhibition of human topoisomerase 2alpha-mediated relaxation of supercoiled pBR322 at 20 uM after 30 mins by electrophoresis analysis

Compound	IC50 (NCI-H187) [µM]	IC50 (SW-620) [µM]	IC50 (HepG2) [µM]	IC50 (BT-474) [µM]	inhibition [1] [%]	IC50 [2] [µM]	IC50 (MCF7) [µM]	IC50 (KB) [µM]	IC50 [3] [µM]	Tm (Nucleic Acid [4]) [°C]	ΔTm (Nucleic Acid [5]) [°C]	inhibition [6] [%]
COc1cc(OCC(O)CN2CCC(=O)CC2)c2c(c1)O[C@@H]1COc3cc(OC)c(OC)cc3[C@]1(O)C2=O (mixture of isomers)	> 100	> 100	> 100	> 100	54.2	> 100	48.6	> 100	> 100	–	–	–
COCC(O)COc1cc(OC)cc2c1C(=O)[C@@]1(O)c3cc(OC)c(OC)cc3OC[C@H]1O2 (mixture of isomers)	11.7	> 100	> 100	> 100	58.4	> 100	> 100	46.9	> 100	–	–	–
COc1cc(O)c2c(c1)O[C@@H]1COc3cc(OC)c(OC)cc3[C@]1(O)C2=O	3.12	> 100	> 100	> 100	72.1	> 100	23.7	13.3	> 100	57.3	–	–
COc1cc(OCC(O)CNCCN2CCOCC2)c2c(c1)O[C@@H]1COc3cc(OC)c(OC)cc3[C@]1(O)C2=O (mixture of isomers)	4.7	0.54	0.56	0.45	77.1	40.2	36.8	26.3	1.94	66.1	8.8	–
COc1cc(OCC(O)CN(CCO)CCO)c2c(c1)O[C@@H]1COc3cc(OC)c(OC)cc3[C@]1(O)C2=O (stereo not given in full)	> 100	> 100	> 100	> 100	49.1	> 100	> 100	> 100	> 100	–	–	–
COc1cc(OCC(O)CNCC(O)c2ccccc2)c2c(c1)O[C@@H]1COc3cc(OC)c(OC)cc3[C@]1(O)C2=O (mixture of isomers)	22.1	> 100	> 100	> 100	60.4	> 100	–	46.4	> 100	–	–	–
COc1cc(OCC(O)CN2CCOCC2)c2c(c1)O[C@@H]1COc3cc(OC)c(OC)cc3[C@]1(O)C2=O (mixture of isomers)	2.93	0.73	0.61	0.34	93.5	0.61	31.7	26.5	> 100	65.1	7.8	47.1
COc1cc(OCC(O)CO)c2c(c1)O[C@@H]1COc3cc(OC)c(OC)cc3[C@]1(O)C2=O (mixture of isomers)	13.9	8.04	> 100	> 100	38.8	> 100	> 100	13.4	> 100	–	–	–
COc1cc(OCC(O)CCl)c2c(c1)O[C@@H]1COc3cc(OC)c(OC)cc3[C@]1(O)C2=O (mixture of isomers)	6.61	1.09	0.81	1.57	58.3	> 100	24.9	14.8	1.09	–	–	–
COc1cc(OCC2CO2)c2c(c1)O[C@@H]1COc3cc(OC)c(OC)cc3[C@]1(O)C2=O (mixture of isomers)	27.8	0.38	0.55	0.45	68.3	0.57	5.63	32.9	0.63	59.3	2	–
COc1cc(OCC(O)CNCc2ccccc2)c2c(c1)O[C@@H]1COc3cc(OC)c(OC)cc3[C@]1(O)C2=O (mixture of isomers)	35.5	0.59	0.72	0.62	81.7	31	34.6	32.3	0.67	68	10.7	–
COc1cc(OCC(O)CNCCc2ccccc2)c2c(c1)O[C@@H]1COc3cc(OC)c(OC)cc3[C@]1(O)C2=O (mixture of isomers)	13.6	> 100	> 100	> 100	66.7	> 100	3.05	23.5	> 100	–	–	–
COc1cccc2c1C(=O)c1c(O)c3c(c(O)c1C2=O)C[C@@](O)(C(=O)CO)C[C@@H]3O[C@H]1C[C@H](N)[C@H](O)[C@H](C)O1 [DOXORUBICIN]	0.03	0.23	0.26	0.07	72.1	0.83	–	2.01	0.33	–	–	–
